Assay [1] in a line: Agonist activity at Hh receptor in mouse C3H10T1/2 cells assessed as fold increase in Gli1 expression at 5 uM by RT-PCR analysis relative to control. Format: functional, C3H 10T1/2.
Assay [2] can be described thus: Agonist activity at LXR in mouse C3H10T1/2 cells assessed as fold increase in ABCA1 expression at 5 uM by RT-PCR analysis relative to control. Type of assay: functional, C3H 10T1/2.
Assay [3] can be described thus: Selectivity ratio of agonist activity at Hh receptor over agonist activity at LXR in mouse C3H10T1/2 cells. Format: functional, C3H 10T1/2.
The subject of assay [4] is M210B4. Nature of the assay: Agonist activity at Hh receptor in mouse M210B4 cells assessed as upregulation of Gli1 at 5 uM after 24 hrs by RT-PCR analysis relative to control. Format: functional, cell-based. A digest of the protocol: (§1)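 Read-out: GLI1 or PTCH mRNA in M2-10B4 cells. Cells were pretreated for 2 h with cyclopamine (5 μM), or left without it, then given OHC (5 μM). mRNA was measured after 24 h of incubation and expressed as fold induction over the DMSO control, set at 1. Data come from a representative experiment run in triplicate.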

Assay [5] has as its system M210B4. Kind of assay: (§2) Agonist activity at Hh receptor in mouse M210B4 cells assessed as increase in Ptch expression by RT-PCR analysis. Format: functional, cell-based. In outline: (§3)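 Dose-response in C3H10T1/2 and M2-10B4 cells. Read-out: mRNA of GLI1, PTCH (Hh) or ABCA1 (LXR), expressed relative to the DMSO control. EC50 values were derived from these curves.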
Assay [6] in a line: as §2. Type of assay: functional, cell-based. In outline:
as §3

Assay [7] concerns M210B4. Kind of assay: Selectivity ratio of EC50 for LXR to EC50 for Hh receptor in mouse M210B4 cells. Format: cell-based.
Assay [8] concerns M210B4. Nature of the assay: Ratio of EC50 for Hh receptor in mouse M210B4 cells to EC50 for Hh receptor in mouse C3H10T1/2 cells. Format: cell-based.
Assay [9] has as its system M210B4. Kind of assay: (§4) Agonist activity at Hh receptor in mouse M210B4 cells assessed as increase in Gli1 expression by RT-PCR analysis. Format: functional, cell-based. A digest of the protocol: as §3
Assay [10] can be described thus: as §4. Format: functional, cell-based. A digest of the protocol: as §3
The nature of assay [11]: (§5) Agonist activity at Hh receptor in mouse C3H10T1/2 cells assessed as increase in Ptch expression by RT-PCR analysis. Type of assay: functional, cell-based. Conditions: C3H 10T1/2. In outline: as §3
The subject of assay [12] is C3H 10T1/2. The description is as §5. Format: functional, cell-based. A digest of the protocol:
as §3

The test system of assay [13] is M210B4. Nature of the assay: Agonist activity at Hh receptor in mouse M210B4 cells assessed as upregulation of Gli1 at 5 uM after 24 hrs by RT-PCR analysis in presence of cyclopamine relative to control. Type of assay: functional, cell-based. A digest of the protocol:
as §1

The subject of assay [14] is M210B4. Kind of assay: Induction of Hh receptor-mediated osteoblast formation in mouse M210B4 cells assessed as increase in ALP expression at 5 uM up to 96 hrs by RT-PCR analysis relative to control. Format: cell-based. In outline:
(§6)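 M2-10B4 cells received OHC (5 μM), or the 20(S)-/22(S)-OHC pair (5 μM each). Osterix and alkaline phosphatase mRNA were measured at time points of 24, 48 and 96 h. Expression is relative to the DMSO control. Data come from a representative experiment run in triplicate.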

The test system of assay [15] is C3H 10T1/2. Kind of assay: Selectivity ratio of EC50 for LXR to EC50 for Hh receptor in mouse C3H10T1/2 cells. Type of assay: cell-based.
For assay [16], the system named is M210B4. Nature of the assay: Induction of Hh receptor-mediated osteogenesis in mouse M210B4 cells assessed as fold increase in Osx expression at 5 uM after 24 hrs by RT-PCR analysis relative to control. Format: cell-based. A digest of the protocol:
as §6

The nature of assay [17]: Agonist activity at LXR in mouse M210B4 cells assessed as increase in ABCA1 expression by RT-PCR analysis. Format: functional, cell-based. A digest of the protocol:
as §3

Assay [18] concerns M210B4. Kind of assay: Agonist activity at Hh receptor in mouse M210B4 cells assessed as upregulation of Ptch at 5 uM after 24 hrs by RT-PCR analysis in presence of cyclopamine relative to control. Type of assay: functional, cell-based. In outline: as §1
Assay [19] deals with M210B4. Nature of the assay: Induction of Hh receptor-mediated osteogenesis in mouse M210B4 cells assessed as fold increase in Osx expression at 5 uM up to 96 hrs by RT-PCR analysis relative to control. Type of assay: cell-based. A digest of the protocol:
as §6

Assay [20] in a line: (§7) Agonist activity at Hh receptor in mouse C3H10T1/2 cells assessed as increase in Gli1 expression by RT-PCR analysis. Type of assay: functional, cell-based. Particulars: C3H 10T1/2. In outline: as §3
For assay [21], the system named is C3H 10T1/2. The assay is described as §7. Type of assay: functional, cell-based. A digest of the protocol: as §3
Assay [22] concerns M210B4. Kind of assay: Induction of Hh receptor-mediated osteoblast formation in mouse M210B4 cells assessed as increase in ALP expression at 5 uM after 24 hrs by RT-PCR analysis relative to control. Type of assay: cell-based. A digest of the protocol: as §6
The nature of assay [23]: Agonist activity at LXR in mouse C3H10T1/2 cells assessed as increase in ABCA1 expression by RT-PCR analysis. Format: functional, cell-based. Conditions: C3H 10T1/2. In outline: as §3
Assay [24] relates to M210B4. Kind of assay: Agonist activity at Hh receptor in mouse M210B4 cells assessed as upregulation of Ptch at 5 uM after 24 hrs by RT-PCR analysis relative to control. Type of assay: functional, cell-based. In outline:
as §1

Assay [25] concerns M210B4. Nature of the assay: Induction of Hh receptor-mediated osteoblast formation in mouse M210B4 cells assessed as increase in ALP expression at 5 uM after 48 hrs by RT-PCR analysis relative to control. Type of assay: cell-based. In outline:
as §6

The subject of assay [26] is M210B4. Nature of the assay: Induction of Hh receptor-mediated osteogenesis in mouse M210B4 cells assessed as fold increase in Osx expression at 5 uM after 48 hrs by RT-PCR analysis relative to control. Type of assay: cell-based. A digest of the protocol: as §6

The structures appear in SMILES notation. Activity calls are given as the source filed them. The rule behind the calls is not given here.

Regarding `C[C@H](C(=O)CCC(C)(C)O)[C@H]1CC[C@H]2[C@@H]3CC=C4C[C@@H](O)CC[C@]4(C)[C@H]3CC[C@]12C`, the “fold change (FC)” value in assay [1] amounted to 6; in assay [2], 21.7.

In the case of `C[C@H](CCO)[C@H]1CC[C@H]2[C@@H]3CC=C4C[C@@H](O)CC[C@]4(C)[C@H]3CC[C@]12C`, the “fold change (FC)” value came out at 4.1 in [1] and 0.4 in assay [2]. For the same compound, the Selectivity ratio in [3] is 10.4.

`C[C@@H]([C@H]1CC[C@H]2[C@@H]3CC=C4C[C@@H](O)CC[C@]4(C)[C@H]3CC[C@]12C)[C@@H](O)CCC(C)(C)O`: the figures for the “fold change (FC)” value in [1] and in assay [2] were 9.9 and 2.9, respectively. The Selectivity ratio in assay [3] is listed as 3.4.

With `CC(C)CC[C@@H](O)[C@@H](C)[C@H]1CC[C@H]2[C@@H]3CC=C4C[C@@H](O)CC[C@]4(C)[C@H]3CC[C@]12C` [22(R)-HYDROXYCHOLESTEROL], the “fold change (FC)” value is given as 4.7 in assay [1] and 24.1 in [2].

In the case of `CC(C)CCC[C@@H](C)[C@H]1CC[C@H]2[C@@H]3[C@@H](O)C=C4C[C@@H](O)CC[C@]4(C)[C@H]3CC[C@]12C`, the figures for the “fold change (FC)” value in assay [1] and in assay [2] were 1.6 and 0.6, respectively. For the same compound, in assay [3], the Selectivity ratio stood at 2.6.

With `CC(C)CCC[C@](C)(O)[C@H]1CC[C@H]2[C@@H]3CC=C4C[C@@H](O)CC[C@]4(C)[C@H]3CC[C@@]21C`, the “fold change (FC)” value is on record as 91.8 in assay [1] and 13.4 in [2]. Further, the Selectivity ratio in [3] was 6.8.

Take `CC(C)CC[C@H](O)[C@@H](C)[C@H]1CC[C@H]2[C@@H]3CC=C4C[C@@H](O)CC[C@]4(C)[C@H]3CC[C@]12C`: the “fold change (FC)” value came out at 52.5 in assay [1] and 2.3 in assay [2]. In addition, the Selectivity ratio in [3] is 22.8.

For the compound `CC(C)C[C@@H](O)C[C@@H](C)[C@H]1CC[C@H]2[C@@H]3CC=C4C[C@@H](O)CC[C@]4(C)[C@H]3CC[C@]12C`, the result with M210B4 [4], with M210B4 [14], in the assay on M210B4 [19], with M210B4 [22], in the assay on M210B4 [24] and with M210B4 [25] was Active. Moreover, the Activity result with M210B4 [5], in the assay on M210B4 [9], with C3H 10T1/2 [12] and in the assay with C3H 10T1/2 [21] was “Dose-dependent effect” each time. For the same compound, the half-maximal effective concentration (EC50) in [6] was found to be 580 nM; in [10] it was 570 nM; in [11], 650 nM; in assay [17], 1540 nM; in assay [20], 540 nM; in assay [23] it was 1530 nM. The Ratio EC50 in the assay on M210B4 [7] was 3; in the assay on M210B4 [8] it was 1.06; with C3H 10T1/2 [15], 3. Further, the result in the assay on M210B4 [13] and in the assay on M210B4 [18] was inactive. For the same compound, the “fold change (FC)” value in [1] was 87.1; in the assay with M210B4 [16] it was 5; in assay [2] it was 4.9; in the assay with M210B4 [26] it was more than 30. Moreover, the Selectivity ratio in assay [3] stood at 17.8.

On to `C[C@H](CCCC(C)(C)O)[C@H]1CC[C@H]2[C@@H]3CC=C4C[C@@H](O)CC[C@]4(C)[C@H]3CC[C@]12C`, for which the “fold change (FC)” value in [1] came out at 69.9; in assay [2], 9.8. Also, the Selectivity ratio in assay [3] worked out at 7.1.

As for `CC(C)(O)CCC[C@](C)(O)[C@H]1CC[C@H]2[C@@H]3CC=C4C[C@@H](O)CC[C@]4(C)[C@H]3CC[C@@]21C`, the “fold change (FC)” value in assay [1] is listed as 107.8; in assay [2], 26.3. Besides, the Selectivity ratio in assay [3] stood at 4.1.

In the case of `CC(C)C[C@H](O)C[C@@H](C)[C@H]1CC[C@H]2[C@@H]3CC=C4C[C@@H](O)CC[C@]4(C)[C@H]3CC[C@]12C`, the results for the “fold change (FC)” value in assay [1] and in assay [2] were 32.4 and 3.6, respectively. In addition, the Selectivity ratio in assay [3] was 9.

For `C[C@H](C(O)CCC(C)(C)O)[C@H]1CC[C@H]2[C@@H]3CC=C4C[C@@H](O)CC[C@]4(C)[C@H]3CC[C@]12C` (mixture of isomers), the “fold change (FC)” value in assay [1] stood at 1; in [2], 0.9.

In the case of `CC(C)(O)CC[C@](C)(O)[C@H]1CC[C@H]2[C@@H]3CC=C4C[C@@H](O)CC[C@]4(C)[C@H]3CC[C@@]21C`, the “fold change (FC)” value in assay [1] amounted to 18.1; in assay [2], 10.3. The Selectivity ratio in assay [3] worked out at 1.8.

What is called EC50 is the concentration that produces a half-maximal response.
